According to ChEMBL document CHEMBL3351998, “Discovery of potent and specific dihydroisoxazole inhibitors of human transglutaminase 2” (J Med Chem, 2014):
The source made the active and inactive calls. The rule behind the calls is not given here.

Key:
[1] = molecular target: T1, Protein-glutamine gamma-glutamyltransferase (Homo sapiens) (UniProt P21980); assay: Inhibition of human transglutaminase 2 using ((benzyloxy)carbony l)-L-glutaminylglycine peptide substrate assessed as Kinh/Ki ratio by GDH coupled assay
T1 sequence (whole entry): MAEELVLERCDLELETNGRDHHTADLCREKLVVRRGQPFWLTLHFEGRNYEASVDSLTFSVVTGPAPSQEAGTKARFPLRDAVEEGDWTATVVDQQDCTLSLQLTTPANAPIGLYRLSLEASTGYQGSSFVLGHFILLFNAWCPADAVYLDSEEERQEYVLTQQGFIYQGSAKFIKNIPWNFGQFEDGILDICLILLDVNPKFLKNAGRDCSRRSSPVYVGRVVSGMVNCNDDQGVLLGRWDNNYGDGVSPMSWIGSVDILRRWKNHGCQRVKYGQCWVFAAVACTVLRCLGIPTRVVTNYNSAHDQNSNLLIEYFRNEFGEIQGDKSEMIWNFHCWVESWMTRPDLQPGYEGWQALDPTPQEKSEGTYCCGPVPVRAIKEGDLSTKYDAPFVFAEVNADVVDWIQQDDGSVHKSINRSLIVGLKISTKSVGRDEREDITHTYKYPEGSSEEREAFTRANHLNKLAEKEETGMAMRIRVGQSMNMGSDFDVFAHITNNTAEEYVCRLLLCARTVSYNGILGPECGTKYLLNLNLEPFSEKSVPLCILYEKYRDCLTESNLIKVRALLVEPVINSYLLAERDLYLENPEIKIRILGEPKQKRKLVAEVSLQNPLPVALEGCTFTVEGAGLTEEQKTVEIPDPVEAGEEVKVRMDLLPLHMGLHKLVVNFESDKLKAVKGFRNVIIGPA
Method in brief: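 Human TG2 (V224G variant) or codon-optimized murine TG2, E. coli-expressed, final ~0.34 and 0.22 μM respectively. Buffer: 200 mM MOPS pH 7.2, 5 mM CaCl2, 10 mM α-ketoglutarate, 300 μM NADH, 36 U/mL bovine GDH. Z-Gln-Gly at 10/20 mM. Inhibitors typically at 100/33.3/11.1/3.7 μM, 1% DMSO, added after ≥5 min pre-equilibration. A340 progress curves fitted to exponential decay; kinh/Ki from irreversible inhibition model.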

[2] = molecular target: T2, Protein-glutamine gamma-glutamyltransferase K (Homo sapiens) (UniProt P22735); assay: Inhibition of human transglutaminase 1 using ((benzyloxy)carbonyl)-L-glutaminyl-L-serine peptide substrate assessed as Kinh/Ki ratio by GDH coupled assay
T2 sequence (whole entry): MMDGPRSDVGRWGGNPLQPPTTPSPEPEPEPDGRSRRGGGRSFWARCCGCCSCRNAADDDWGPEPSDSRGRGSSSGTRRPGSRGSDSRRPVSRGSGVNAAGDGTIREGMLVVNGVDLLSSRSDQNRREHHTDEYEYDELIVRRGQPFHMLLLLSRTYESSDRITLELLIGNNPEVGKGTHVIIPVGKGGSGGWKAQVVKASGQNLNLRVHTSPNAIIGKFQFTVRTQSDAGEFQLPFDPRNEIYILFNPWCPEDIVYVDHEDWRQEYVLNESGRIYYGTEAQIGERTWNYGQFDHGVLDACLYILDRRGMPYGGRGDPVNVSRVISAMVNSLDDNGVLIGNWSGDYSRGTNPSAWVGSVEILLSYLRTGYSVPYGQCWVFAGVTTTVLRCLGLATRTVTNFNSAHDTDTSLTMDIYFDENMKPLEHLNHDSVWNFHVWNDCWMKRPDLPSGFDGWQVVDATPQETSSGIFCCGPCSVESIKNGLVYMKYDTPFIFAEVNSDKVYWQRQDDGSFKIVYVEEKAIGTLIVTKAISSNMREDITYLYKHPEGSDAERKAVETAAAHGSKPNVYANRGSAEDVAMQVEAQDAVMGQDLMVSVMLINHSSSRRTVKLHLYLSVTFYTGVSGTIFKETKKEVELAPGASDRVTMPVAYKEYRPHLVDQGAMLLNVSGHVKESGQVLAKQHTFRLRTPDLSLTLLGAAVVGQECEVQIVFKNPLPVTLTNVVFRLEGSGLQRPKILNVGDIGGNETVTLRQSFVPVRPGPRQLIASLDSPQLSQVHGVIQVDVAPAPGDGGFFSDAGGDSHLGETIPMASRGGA
Method in brief: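 Recombinant His-tagged human TG1 from E. coli Rosetta 2 pLysS, final ~0.37 μM, in 200 mM MOPS pH 7.2, 5 mM CaCl2, 10 mM α-ketoglutarate, 300 μM NADH, 36 U/mL GDH. Z-Gln-Ser at 20/40 mM. Inhibitors typically at 100/33.3/11.1/3.7 μM (1% DMSO), added after ≥5 min enzyme pre-equilibration. NADH loss read at 340 nm; progress curves fitted to exponential decay, kinh/Ki from irreversible model.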

| Compound | Ratio [1] | Ratio [2] |
| --- | --- | --- |
| O=C(NC[C@@H]1CC(Br)=NO1)[C@@H]1C=C(c2ccccc2)CN1C(=O)OCc1cnc2ccccc2c1 | 11.1 | 18.9 |
| O=C(N[C@@H]1C[C@@H](C(=O)NC[C@@H]2CC(Br)=NO2)N(C(=O)OCc2cnc3ccccc3c2)C1)c1cccc(O)c1 | 36.2 | 18.1 |
| O=C(NC[C@@H]1CC(Br)=NO1)[C@@H]1C[C@@H](c2cccc(Cl)c2)CN1C(=O)OCc1cnc2ccccc2c1 | 25.3 | 41.7 |
| O=C(NC[C@@H]1CC(Br)=NO1)[C@@H]1C[C@@H](c2cccc(O)c2)CN1C(=O)OCc1cnc2ccccc2c1 | 52.2 | 38.7 |
| O=C(N[C@@H]1C[C@@H](C(=O)NC[C@@H]2CC(Br)=NO2)N(C(=O)OCc2cnc3ccccc3c2)C1)c1ccccc1 | 25.8 | 24.6 |
| O=C(N[C@@H]1C[C@@H](C(=O)NC[C@@H]2CC(Br)=NO2)N(C(=O)OCc2cnc3ccccc3c2)C1)c1ccccc1O | 37.1 | 37.1 |
| N[C@@H]1C[C@@H](C(=O)NC[C@@H]2CC(Br)=NO2)N(C(=O)OCc2cnc3ccccc3c2)C1 | 2.6 | 3.1 |
| C#CCO[C@@H]1C[C@@H](C(=O)NC[C@@H]2CC(Br)=NO2)N(C(=O)OCc2cnc3ccccc3c2)C1 | 10.1 | 7.1 |
| O=C(NC[C@@H]1CC(Br)=NO1)[C@@H]1C[C@H](c2ccccc2)CN1C(=O)OCc1cnc2ccccc2c1 | 17.7 | 17.2 |
| O=C(NC[C@@H]1CC(Br)=NO1)[C@@H]1CCN(C(=O)OCc2cnc3ccccc3c2)C1 | 8.8 | 25.8 |
| CO[C@@H]1C[C@@H](C(=O)NC[C@@H]2CC(Br)=NO2)N(C(=O)OCc2cnc3ccccc3c2)C1 | 10.4 | 7.7 |
| O=C(NC[C@@H]1CC(Br)=NO1)[C@@H]1C[C@@H](c2ccc(Cl)cc2)CN1C(=O)OCc1cnc2ccccc2c1 | 12 | 15.4 |
| O=C(NC[C@@H]1CC(Br)=NO1)[C@@H]1C[C@@H](F)CN1C(=O)OCc1cnc2ccccc2c1 | 7.3 | 6.7 |
| C[C@@]1(C(=O)NC[C@@H]2CC(Br)=NO2)CCCN1C(=O)OCc1cnc2ccccc2c1 | 2 | 2.4 |
| O=C(NC[C@@H]1CC(Br)=NO1)[C@@H]1C[C@@H](c2c[nH]c3ccc(F)cc23)CN1C(=O)OCc1cnc2ccccc2c1 | 18.4 | 48 |
| C[C@H](OC(=O)N1CCC[C@@H]1C(=O)NC[C@@H]1CC(Br)=NO1)c1cnc2ccccc2c1 | 3.7 | 8.7 |
| C[C@H](OC(=O)N1CCC[C@H]1C(=O)NC[C@@H]1CC(Br)=NO1)c1ccc2ccccc2c1 | 9 | 11.5 |
| O=C(NC[C@@H]1CC(Br)=NO1)[C@@H]1C[C@@H](NC(=O)C2(C(=O)O)CCC2)CN1C(=O)OCc1cnc2ccccc2c1 | 14.8 | 11.6 |
| O=C(N[C@@H]1C[C@@H](C(=O)NC[C@@H]2CC(Br)=NO2)N(C(=O)OCc2cnc3ccccc3c2)C1)c1cnccn1 | 15.7 | 12 |
| O=C(NC[C@@H]1CC(Br)=NO1)[C@@H]1C[C@@H](Cc2ccccc2)CN1C(=O)OCc1cnc2ccccc2c1 | 10.2 | 23.1 |
| O=C(C[C@@H]1CCCN1C(=O)OCc1cnc2ccccc2c1)NC[C@@H]1CC(Br)=NO1 | 1.3 | 1.3 |
| C[C@H](OC(=O)N1CCC[C@@H]1C(=O)NC[C@@H]1CC(Br)=NO1)c1ccc2ccccc2c1 | 2.9 | 5.1 |
| O=C(NC[C@@H]1CC(Br)=NO1)[C@@H]1C[C@@H](c2ccccc2O)CN1C(=O)OCc1cnc2ccccc2c1 | 33.8 | 29.5 |
| CC(C)(C)OC(=O)N1CCC[C@H]1C(=O)NC[C@@H]1CC(Br)=NO1 | 2.5 | 2.3 |

More lines, now with the values ahead:

| Ratio [1] | Ratio [2] | Compound |
| --- | --- | --- |
| 4.1 | 4.5 | O=C(NC[C@@H]1CC(Br)=NO1)[C@@H]1CCCN1C(=O)OCc1ccccc1 |
| 2 | 12 | O=C(NC[C@@H]1CC(Br)=NO1)[C@@H]1CCCN1C(=O)OCc1ccnc2ccccc12 |
| 12 | 22.2 | O=C(NC[C@@H]1CC(Br)=NO1)[C@@H]1CCCCN1C(=O)OCc1cnc2ccccc2c1 |
| 4.8 | 3.9 | O=C(NC[C@@H]1CC(Br)=NO1)[C@@H]1CCCN1C(=O)OCc1cccc(OCc2ccccc2)c1 |
| 4.6 | 4.3 | O=C(NC[C@@H]1CC(Br)=NO1)[C@@H]1CCCN1C(=O)OCc1cccnc1 |
| 6.4 | 7.6 | C#Cc1ccc(COC(=O)N2CCC[C@H]2C(=O)NC[C@@H]2CC(Br)=NO2)cc1 |
| 1.6 | 15.4 | O=C(NC[C@@H]1CC(Br)=NO1)[C@@H]1CCCN1C(=O)OCc1cnc2ccccc2n1 |
| inactive | 0.85 | Cn1c(COC(=O)N2CCC[C@H]2C(=O)NC[C@@H]2CC(Br)=NO2)nc2ccccc21 |
| 1.2 | 1.6 | O=C(NC[C@@H]1CC(Br)=NO1)[C@@H]1CCCN1C(=O)OCc1ccccn1 |
| 2.6 | 10.8 | O=C(NC[C@@H]1CC(Br)=NO1)[C@@H]1CCCN1C(=O)OCc1ccncc1 |
| inactive | inactive | O=C(NC[C@@H]1CC(Br)=NO1)[C@@H]1CCCN1C(=O)OCc1nc2ccccc2[nH]1 |
| 14.4 | 13.6 | O=C(NC[C@@H]1CC(Br)=NO1)[C@@H]1CCN1C(=O)OCc1cnc2ccccc2c1 |
| inactive | 1.7 | COc1cccc(COC(=O)N2CCC[C@H]2C(=O)NC[C@@H]2CC(Br)=NO2)c1OC |
| 3.9 | 5.6 | O=C(NC[C@@H]1CC(Br)=NO1)[C@@H]1CCCN1C(=O)OCc1cccc(F)c1 |
| 2.4 | 0.7 | C#CCOC(=O)N1CCC[C@H]1C(=O)NC[C@@H]1CC(Br)=NO1 |
